Laboratory results reported in paper PMC3587690 (Bioorganic & medicinal chemistry, 2012).

How the values were obtained:
[1] = system: A549, MCF-7, MDA-MB-231 and MDA-MB-468; assay: MTT growth inhibition, average of four cancer cell lines; assay type: cell-based; conditions: read-out: GI50 Average
In short: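 Each of the four lines, grown in DMEM with 10% FBS at 37 °C and 5% CO2, was incubated with the test compound for 72 h, and growth was read by MTT absorbance at 570 nm. Percent growth was 100 × (treated − time-0)/(medium control − time-0). GI50 came from non-linear regression of the growth–concentration curve, and the four mean GI50s were averaged. Single experiments were run in duplicate where no SD is given.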

[2] = system: MCF-7 cells expressing VP16-CREB; assay: MTT assay in MCF-7 cells expressing VP16-CREB versus parental MCF-7; assay type: cell-based; conditions: 48 h
In short: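 MCF-7 cells were lipofected with a plasmid encoding Flag-tagged VP16-CREB. From 2 days post-transfection they were selected in 2 mg/mL G418 until a stable colony formed, and expression was checked by anti-FLAG blot. The stable line and parental MCF-7 were treated in triplicate for 48 h, and live cells were quantified by MTT. Student's t-test was used.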

A549 cells = assay: Annexin-V/PI flow cytometry apoptosis assay; assay type: cell-based; conditions: 10 µM, 48 h, vehicle […]
VEGF [3] = assay: VEGF ELISA assay of A549 culture media; assay type: cell-based; conditions: A549 cells, 24 h
In short: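 A549 cells were treated in duplicate with the indicated test compound concentrations for 24 h. VEGF in the culture medium was measured by ELISA and normalised to medium protein concentration. One-way ANOVA was used.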

[4] = system: p53-mediated gene transcription; assay: p53 transcription reporter assay; assay type: cell-based; conditions: transcription reporter assay (Fig. S2)
NCI-60 cancer cell panel = assay: NCI-60 cancer cell panel; assay type: cell-based; conditions: Fig. S1
p21 [5] = assay: Western blot of p21 in A549 cells; assay type: cell-based; conditions: all concentrations tested, 48 h
In short: (§1)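 Exponentially growing A549 cells were treated with different test compound concentrations for 48 h and washed twice in cold PBS (pH 7.4). They were lysed in NP-40 buffer (50 mM Tris-HCl pH 8.0, 5 mM EDTA, 150 mM NaCl, 1 mM DTT, 0.5% NP-40) containing 8 M urea. Equal protein was run on 10% SDS-PAGE, transferred to PVDF and probed with specific antibodies, using GAPDH as the loading control.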

[6] = system: normal human mammary epithelial cells (HMEC); assay: HMEC growth inhibition, trypan blue exclusion assay; assay type: cell-based; conditions: 10 µM and lower, 48 h
In short: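 Proliferating normal HMEC were cultured routinely in MEGM complete medium with penicillin/streptomycin at 37 °C under 5% CO2. On the day of treatment the medium was changed to DMEM with 10% FBS. Cells were exposed to various test compound concentrations in triplicate for 48 h, then live cells were counted by trypan blue exclusion. One-way ANOVA was used.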

Bcl-2 [7] = assay: Western blot of Bcl-2 in A549 cells; assay type: cell-based; conditions: increasing concentrations, 48 h
In short: as §1

[8] = system: VP16-CREB-mediated gene transcription; conditions: cited from earlier work
[9] = system: human foreskin fibroblast (HFF) cells; assay: HFF growth inhibition, trypan blue exclusion assay; assay type: cell-based; conditions: 48 h
In short: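 HFF cells were maintained in DMEM with 10% FBS and penicillin/streptomycin at 37 °C under 5% CO2. Cells were treated with increasing test compound concentrations in triplicate for 48 h, and live cells were counted by trypan blue exclusion.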

p21 [10] = assay: qRT-PCR of p21 transcript in A549 cells; assay type: cell-based; conditions: 4 h
In short: (§2)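 Exponentially growing A549 cells were treated in duplicate for 4 h. Total RNA was extracted and DNase-treated at 37 °C for 30 min, then cDNA was made with random primers. Transcripts were quantified by SYBR Green qPCR, normalised to HPRT, using the 2−ΔΔCt method. One-way ANOVA was used.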

Bcl-2 [11] = assay: qRT-PCR of bcl-2 transcript in A549 cells; assay type: cell-based; conditions: 4 h
In short: as §2

VEGF [12] = assay: qRT-PCR of VEGF transcript in A549 cells; assay type: cell-based; conditions: 4 h
In short: as §2

[13] = system: poly (ADP-ribose) polymerase (PARP); assay: Western blot of PARP cleavage in A549 cells; assay type: cell-based; conditions: 48 h
In short: as §1

[14] = system: CREB-mediated gene transcription in HEK 293T cells; conditions: cited from earlier work
KIX–KID interaction = KIX–KID interaction (Homo sapiens, UniProt Q92793); conditions: cited from earlier work
Sequence of KIX–KID interaction (Q92793 587-666 limits assumed): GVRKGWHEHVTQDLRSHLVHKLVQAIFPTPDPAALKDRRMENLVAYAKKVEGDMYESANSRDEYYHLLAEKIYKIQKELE

O=C(Nc1cccc(Cl)c1)c1cc2ccccc2cc1O [Compound 1b, N-(3-Chlorophenyl)-3-hydroxy-2-naphthamide]
GI50 [1]: 3.4 µM

O=C(Nc1ccc(F)c(F)c1)c1cc2ccccc2cc1O [Compound 1k, N-(3,4-Difluorophenyl)-3-hydroxy-2-naphthamide]
GI50 [1]: 5.35 µM

O=C(Nc1ccncc1)c1cc2ccccc2cc1O [Compound 10b, 3-Hydroxy-N-(pyridin-4-yl)-2-naphthamide]
GI50 [1]: 34.9 µM

O=C(Nc1ccc(Br)cc1)c1cc2ccccc2cc1O [Compound 1e, N-(4-Bromophenyl)-3-hydroxy-2-naphthamide]
GI50 [1]: 5.59 µM

O=C(Nc1cnccn1)c1cc2ccccc2cc1O [Compound 10c, 3-Hydroxy-N-(pyrazin-2-yl)-2-naphthamide]
GI50 [1]: > 47.2 µM

O=C(Nc1ccc(Cl)cc1)c1cc2ccccc2cc1O [Compound 1a, naphthol AS-E]
sensitivity of MCF-7 cells expressing VP16-CREB compared to parental MCF-7 cells [2]: more resistant
GI50 [1]: 2.38 µM
cells undergoing apoptosis (annexin+/PI−) (A549 cells): Up to 19.4%
expression of VEGF in culture media (VEGF [3]): down-regulated
inhibition of p53-mediated gene transcription [4]: not inhibited
growth inhibition in NCI-60 panel (NCI-60 cancer cell panel): inhibited the growth of most of the cancer cells
expression of p21 protein (p21 [5]): unchanged
toxicity to HMEC (number of live cells) [6]: little or no toxicity
expression level of Bcl-2 protein (Bcl-2 [7]): decreased
inhibition of VP16-CREB-mediated gene transcription [8]: did not inhibit
toxicity to HFF cells (number of live cells) [9]: did not observe significant toxicity
transcript level of p21 (p21 [10]): essentially unchanged
transcript level of bcl-2 (Bcl-2 [11]): decreased
transcript level of VEGF (VEGF [12]): decreased
cleavage of PARP [13]: observed

O=C(Nc1ccccc1Cl)c1cc2ccccc2cc1O [Compound 1c, N-(2-Chlorophenyl)-3-hydroxy-2-naphthamide]
GI50 [1]: 7.73 µM

O=C(Nc1ccc(I)cc1)c1cc2ccccc2cc1O [Compound 1f, 3-Hydroxy-N-(4-iodophenyl)-2-naphthamide]
GI50 [1]: 6.52 µM

O=C(Nc1ccccn1)c1cc2ccccc2cc1O [Compound 10a, 3-Hydroxy-N-(pyridin-2-yl)-2-naphthamide]
GI50 [1]: 33 µM

O=C(Nc1ccc(O)cc1)c1cc2ccccc2cc1O [Compound 1h, 3-Hydroxy-N-(4-hydroxyphenyl)-2-naphthamide]
GI50 [1]: > 50.8 µM

Nc1ccc(NC(=O)c2cc3ccccc3cc2O)cc1 [Compound 1g, N-(4-Aminophenyl)-3-hydroxy-2-naphthamide]
GI50 [1]: > 59.1 µM

O=C(Nc1ccc(F)c(Cl)c1)c1cc2ccccc2cc1O [Compound 1l, N-(3-Chloro-4-fluorophenyl)-3-hydroxy-2-naphthamide]
GI50 [1]: 3.39 µM

O=C(Nc1ccc(C(F)(F)F)cc1)c1cc2ccccc2cc1O [Compound 1i, 3-Hydroxy-N-(4-trifluoromethylphenyl)-2-naphthamide]
GI50 [1]: 33.8 µM

COc1ccc(NC(=O)c2cc3ccccc3cc2O)cc1 [Compound 1j, 3-Hydroxy-N-(4-methoxyphenyl)-2-naphthamide]
GI50 [1]: 61.7 µM

O=C(Nc1ccc(F)cc1)c1cc2ccccc2cc1O [Compound 1d, N-(4-Fluorophenyl)-3-hydroxy-2-naphthamide]
GI50 [1]: 6.29 µM

CN(C(=O)c1cc2ccccc2cc1O)c1ccc(Cl)cc1 [Compound 11]
sensitivity of MCF-7 cells expressing VP16-CREB compared to parental MCF-7 cells [2]: equally effective
inhibition of CREB's activity [14]: did not inhibit
inhibition of KIX–KID interaction (KIX–KID interaction): did not inhibit
